{
  "source": "PubChem BioAssay AID651783",
  "about": "(The Scripps Research Institute Molecular Screening Center, 2012)",
  "note": "In all, about 2,400 compounds went through this assay and about 2,000 (83%) were called active. The set was probably picked from earlier hits. These entries were drawn from the full list. A number with no mark means an inactive call.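 How the source made its calls: active means activation above a cutoff set at the run's mean compound activation plus 3 SD (cut at about 39% in these data); inactive means the rest.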",
  "data": [
    {"target": "Trace amine-associated receptor 1 (Homo sapiens) (UniProt Q96RJ0)", "sequence (Q96RJ0 whole entry, looked up)": "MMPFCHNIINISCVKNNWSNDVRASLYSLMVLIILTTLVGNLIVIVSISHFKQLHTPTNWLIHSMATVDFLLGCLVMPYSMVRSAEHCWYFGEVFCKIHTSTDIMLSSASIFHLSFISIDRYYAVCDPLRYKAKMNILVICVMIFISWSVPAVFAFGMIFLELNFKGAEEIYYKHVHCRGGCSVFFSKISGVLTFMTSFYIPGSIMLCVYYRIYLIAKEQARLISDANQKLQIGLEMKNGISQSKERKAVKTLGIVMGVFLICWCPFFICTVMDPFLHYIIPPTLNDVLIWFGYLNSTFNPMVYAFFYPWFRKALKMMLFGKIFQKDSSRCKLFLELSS", "experiment": "human TAAR1 agonists, retest of hits, confirmation, Fluo-8 calcium fluorescence, CHO RD-HGA16 cells (AID 651783);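 further: promiscuous G-alpha-16 overexpression reroutes TAAR1 signalling from cAMP to calcium; peak fluorescence divided by basal pre-compound fluorescence per well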", "conditions": "CHO RD-HGA16 TAAR1, Fluo-8 calcium fluorescence; at 3 µM; active compounds read high; scaled: DMSO 0%, maximal phenethylamine 100%", "how_it_was_run": "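System: hTAAR1/Gα16 CHO (RD-HGA16) cell line | Compound: Single nominal final dose of 3 µM per compound | Schedule: Fluo-8 dye loading 75 min 37 °C, then 30 min room temperature | Technique: Fluo-8 calcium signal, kinetic fluorescence read | Read-out: % activation from max-to-basal fluorescence ratio, DMSO-to-PEA scaled | Replicates: Triplicate wells per compound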", "values": [
      {"smiles": "CSc1nc(N)c(C#N)c(-c2ccccc2Cl)c1C#N", "activation": "58.5% (active)"},
      {"smiles": "O=C(NCCc1ccccc1)C(=O)NCC1OCCN1S(=O)(=O)c1cccs1", "note": "(configuration not stated)", "activation": "70.4% (active)"},
      {"smiles": "CC(=O)Nc1ccccc1Sc1ccc2c3c(cccc13)C(=O)N(c1ccc(C)cc1)C2=O", "activation": "-2.82%"},
      {"smiles": "Cc1ccccc1-c1nc(CS(=O)(=O)CC(=O)N2CCc3ccccc3C2)c(C)o1", "activation": "68.7% (active)"},
      {"smiles": "CC(Oc1ccc2ccccc2c1)C(=O)NNC(=S)NC(=O)c1ccco1", "note": "(configuration not stated)", "activation": "76% (active)"},
      {"smiles": "N#Cc1ccc(OCCCN2CCC(C(O)(c3ccccc3)c3ccccc3)CC2)c(F)c1", "activation": "36.6%"},
      {"smiles": "Nc1c(C(=O)c2cccs2)sc2nsc(SCCN3CCCCC3)c12", "activation": "85% (active)"},
      {"smiles": "O=c1cnnc(Nc2ccccc2)[nH]1", "activation": "80.2% (active)"},
      {"smiles": "COc1ccc(Cl)cc1C(=O)NNC(=S)NC(=O)/C=C/c1ccco1", "activation": "108% (active)"},
      {"smiles": "C[C@H](NC(=O)c1ccccc1)C(=O)OCC(=O)c1c[nH]c2ccccc12", "activation": "79.6% (active)"},
      {"smiles": "CCCCCCCCCCOC(=O)Cn1c(COc2ccc(C)cc2)[n+](C)c2ccccc21", "activation": "109% (active)"},
      {"smiles": "CN(C)CCCN(C(=O)c1ccc(S(=O)(=O)N2CCCCCC2)cc1)c1nc2ccc(Br)cc2s1", "activation": "44% (active)"},
      {"smiles": "CCC(c1nnnn1Cc1ccco1)N(CCc1ccccc1)Cc1cc2cccc(C)c2[nH]c1=O", "note": "(configuration not stated)", "activation": "50.2% (active)"},
      {"smiles": "O=C(c1noc2c1CCCC2)N1CCc2ccccc2C1", "activation": "68% (active)"},
      {"smiles": "c1ccc2c(c1)C(=NC1CCCCC1)NC2=NC1CCCCC1", "activation": "90.4% (active)"},
      {"smiles": "CCc1ccc(-c2nn(-c3ccccc3)cc2CSC(=N)N)cc1", "activation": "58.1% (active)"},
      {"smiles": "Nc1cc(OC(=O)c2ccccc2Br)nn1S(=O)(=O)c1ccccc1", "activation": "59.1% (active)"},
      {"smiles": "CCN(CC)c1ccc2oc(=O)c(C)nc2c1", "activation": "34.1%"},
      {"smiles": "Cn1c(=O)c(=O)n(C)c2cc(S(=O)(=O)NCCc3ccccc3)ccc21", "activation": "98.3% (active)"},
      {"smiles": "CCC(C(=O)Nc1ccc(C(C)C)cc1)c1ccccc1", "note": "(configuration not stated)", "activation": "114% (active)"},
      {"smiles": "COc1cccc(N(CC(=O)N2CCc3ccccc3C2)S(C)(=O)=O)c1", "activation": "63.4% (active)"},
      {"smiles": "CCOc1ccc(Br)cc1CSC(=N)N", "activation": "73.8% (active)"},
      {"smiles": "CCC(c1nnnn1Cc1ccco1)N(CCc1ccccc1)Cc1cc2ccc(OC)cc2[nH]c1=O", "note": "(configuration not stated)", "activation": "30.9%"},
      {"smiles": "O=C(Nc1ccc(Cl)cc1)N1CCc2[nH]c3ccccc3c2C1", "activation": "21.7%"},
      {"smiles": "COc1ccc(C(N)c2csc(NC(=O)Nc3cccc(C(F)(F)F)c3)n2)cc1", "note": "(configuration not stated)", "activation": "45.9% (active)"},
      {"smiles": "NC[C@H](Cc1ccccc1)NCCc1cc(C(F)(F)F)cc(C(F)(F)F)c1", "activation": "55.9% (active)"},
      {"smiles": "CCCCCC(=O)NC(=S)NNC(=O)c1ccc([N+](=O)[O-])cc1", "activation": "113% (active)"},
      {"smiles": "Cc1ccc(S(=O)(=O)N(CC(=O)N2CCc3ccccc3C2)c2cccc(Cl)c2)cc1", "activation": "56.1% (active)"},
      {"smiles": "CCCCCc1c(Cc2ccccc2)ncn1CCc1ccccc1OC", "activation": "84.3% (active)"},
      {"smiles": "CN(C(=O)CN(CCO)CC(=O)N(C)C(C)(C)Cc1ccccc1)C(C)(C)Cc1ccccc1", "activation": "101% (active)"},
      {"smiles": "COc1ccc(C(=O)NNC(=S)NC(=O)c2ccccc2)cc1", "activation": "127% (active)"},
      {"smiles": "CCCCc1c(-c2ccc(Cl)cc2)ncn1CCc1ccccc1OC", "activation": "81% (active)"},
      {"smiles": "CC(NC(=O)c1cc(-c2ccccc2)on1)c1ccccc1", "note": "(configuration not stated)", "activation": "66.5% (active)"},
      {"smiles": "O=C(CSc1nc(-c2ccco2)cc(C(F)(F)F)n1)NCc1cccs1", "activation": "-0.49%"},
      {"smiles": "O=C(/C=C/[C@H]1O[C@@H](n2cnc3c(NC(=O)c4ccccc4)ncnc32)[C@H](O)[C@@H]1O)NCc1ccccc1", "activation": "0.79%"},
      {"smiles": "CCc1ccccc1S(=O)(=O)Cc1ccc(C(=O)NCCc2ccccc2)o1", "activation": "78.3% (active)"},
      {"smiles": "c1ccc(C2CNCc3c2ccc2ccccc32)cc1", "note": "(configuration not stated)", "activation": "88.2% (active)"},
      {"smiles": "CCCCc1c(-c2ccc(Br)cc2)ncn1CCc1ccccc1OC", "activation": "68.2% (active)"},
      {"smiles": "Nc1c(NCCc2ccccc2)c2ccccc2oc1=O", "activation": "70.5% (active)"},
      {"smiles": "COc1ccc(OC)c(C(c2nnnn2C(C)(C)C)N2CCc3ccccc3C2)c1", "note": "(configuration not stated)", "activation": "66.7% (active)"},
      {"smiles": "O=C(Cc1ccc(Cl)cc1)NC(=S)Nc1ccccc1O", "activation": "134% (active)"},
      {"smiles": "COc1cc(OC)c(-n2cc(-c3ccc(Cl)cc3)[nH]c2=O)cc1Cl", "activation": "117% (active)"},
      {"smiles": "Cc1cccc(NC(=O)C(C)N2C(=O)C3C4CC(C(Br)C4Br)C3C2=O)c1", "note": "(configuration not stated)", "activation": "33.9%"},
      {"smiles": "S=C(NCCCc1cnc[nH]1)NCCCN(Cc1ccc(Cl)c(Cl)c1)c1ccc(Br)cn1", "activation": "58% (active)"},
      {"smiles": "O=C(CCCN=C1NS(=O)(=O)c2ccccc21)OCC(=O)c1ccc(F)c(F)c1", "activation": "83.8% (active)"},
      {"smiles": "C#CCOc1ccc(/C=C2/C(=O)NN(c3ccccc3)C2=O)cc1OC", "activation": "88% (active)"},
      {"smiles": "O=C(O)C1C2C=CC(O2)C1C(=O)NCCc1cccc(Cl)c1", "note": "(configuration not stated)", "activation": "101% (active)"},
      {"smiles": "CCOC(=O)Cc1csc(NC(=O)Nc2ccccc2)n1", "activation": "60.1% (active)"},
      {"smiles": "Nc1nonc1-n1nnc(C(=O)N/N=C/c2ccc(Cl)cc2)c1-c1ccc2c(c1)OCO2", "activation": "142% (active)"},
      {"smiles": "CCCCC(=O)NNC(=S)NC(=O)C(c1ccccc1)c1ccccc1", "activation": "152% (active)"},
      {"smiles": "O=C(NCCc1ccccc1)/C(=C\\c1ccc([N+](=O)[O-])cc1)NC(=O)c1ccccc1", "activation": "34.4%"},
      {"smiles": "COc1cccc(-c2cnc(OC(C)(C)C)nc2OC(C)(C)C)c1", "activation": "38.6% (active)"},
      {"smiles": "OC(CNCCc1ccc(Cl)cc1Cl)COc1ccccc1", "note": "(configuration not stated)", "activation": "87.4% (active)"},
      {"smiles": "Cc1cc(C)c2cc(C#N)c(N3CCNCC3)nc2c1", "activation": "90.6% (active)"},
      {"smiles": "NC(Cc1ccccc1)c1csc(Nc2cc(Oc3ccccc3)ncn2)n1", "note": "(configuration not stated)", "activation": "87% (active)"},
      {"smiles": "COC(=O)c1[nH]c2cccc(C)c2c1NC(=O)CN1CCCc2ccccc21", "activation": "68.9% (active)"},
      {"smiles": "CN(C)CCCN(C(=O)c1ccc(S(=O)(=O)N2CCCc3ccccc32)cc1)c1nc2ccc(F)cc2s1", "activation": "62.2% (active)"},
      {"smiles": "COc1ccc(CC(N)c2csc(NC(=O)Cc3ccccc3)n2)cc1", "note": "(configuration not stated)", "activation": "57.8% (active)"},
      {"smiles": "COc1ccc(C(=O)CN2C(=O)NC(C)(c3ccc(C)cc3)C2=O)cc1OC", "note": "(configuration not stated)", "activation": "46.6% (active)"},
      {"smiles": "COc1ccc(C(=O)NC(=S)NNC(=O)CCc2ccccc2)cc1", "activation": "115% (active)"},
      {"smiles": "COc1cc(OC)cc(C(=O)N[C@H](C(=O)OCC(=O)NC(C)c2ccccc2)C(C)C)c1", "note": "(some centres not stated)", "activation": "41.1% (active)"},
      {"smiles": "NC(=O)C1=C[C@H](c2csc3ccccc23)C[C@H](OCc2ccc(CO)cc2)O1", "activation": "58.4% (active)"}
    ]}
  ]
}
